According to ChEMBL document CHEMBL3085769, “Synthesis and evaluation of a (18)F-labeled diarylpyrazole glycoconjugate for the imaging of NTS1-positive tumors” (J Med Chem, 2013):
Active and inactive are the calls of the source. The rule behind the calls is not given here.

How the values were obtained:
[1] = target: Neurotensin receptor type 1 (Rattus norvegicus) (UniProt P20789); experiment: Binding affinity to NTS1 receptor in Sprague-Dawley rat brain at 10 MBq after 60 mins by autoradiography in presence of neurotensin; settings: 10 M, tested as the 18F-labelled form
Neurotensin receptor type 1 (Rattus norvegicus), sequence (P20789 whole entry): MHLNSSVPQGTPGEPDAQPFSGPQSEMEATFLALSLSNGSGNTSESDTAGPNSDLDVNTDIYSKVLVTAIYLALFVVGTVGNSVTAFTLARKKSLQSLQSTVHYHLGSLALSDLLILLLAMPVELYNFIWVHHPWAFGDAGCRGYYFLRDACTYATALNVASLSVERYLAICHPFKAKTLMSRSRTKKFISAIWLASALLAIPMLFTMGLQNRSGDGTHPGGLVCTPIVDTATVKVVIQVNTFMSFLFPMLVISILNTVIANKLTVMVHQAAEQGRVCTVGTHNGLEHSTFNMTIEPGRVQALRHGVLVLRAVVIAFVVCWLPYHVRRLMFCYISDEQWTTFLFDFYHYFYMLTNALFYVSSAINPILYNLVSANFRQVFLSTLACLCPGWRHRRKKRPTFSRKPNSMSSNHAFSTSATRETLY

[2] = target: T1, Neurotensin receptor type 2 (Rattus norvegicus) (UniProt Q63384); experiment: Binding affinity to NTS2 receptor in Sprague-Dawley rat brain cortex at 10 MBq after 60 mins by autoradiography in presence of H-Arg-Arg-Pro-N-h-Tyr-Ile-Leu-OH; settings: 10 M, tested as the 18F-labelled form
T1 sequence (whole entry): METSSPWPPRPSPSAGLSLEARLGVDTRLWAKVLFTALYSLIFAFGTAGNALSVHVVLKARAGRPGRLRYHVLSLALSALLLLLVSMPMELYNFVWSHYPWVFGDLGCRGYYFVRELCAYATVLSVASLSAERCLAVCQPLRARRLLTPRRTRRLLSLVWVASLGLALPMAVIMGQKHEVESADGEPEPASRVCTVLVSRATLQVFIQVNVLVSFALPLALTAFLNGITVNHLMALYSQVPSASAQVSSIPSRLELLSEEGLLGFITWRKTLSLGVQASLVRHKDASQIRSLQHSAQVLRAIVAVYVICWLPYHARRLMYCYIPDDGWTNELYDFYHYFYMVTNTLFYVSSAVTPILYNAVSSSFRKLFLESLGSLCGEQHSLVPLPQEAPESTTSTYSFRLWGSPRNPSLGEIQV

[3] = target: Neurotensin receptor type 1 (Rattus norvegicus) (UniProt P20789); experiment: Binding affinity to NTS1 receptor in Sprague-Dawley rat brain at 10 MBq after 60 mins by autoradiography in presence of H-Arg-Arg-Pro-N-h-Tyr-Ile-Leu-OH; settings: 10 M, tested as the 18F-labelled form
[4] = target: Neurotensin receptor type 1 (Rattus norvegicus) (UniProt P20789); experiment: Binding affinity to NTS1 receptor in Sprague-Dawley rat brain at 10 MBq after 60 mins by autoradiography; settings: 10 M, tested as the 18F-labelled form
[5] = target: Neurotensin receptor type 2 (Homo sapiens, UniProt O95665); experiment: Displacement of [3H]NT(8 to 13) from human NTS2 receptor expressed in HEK293 cells; type: cell-based
Neurotensin receptor type 2, sequence (O95665 whole entry): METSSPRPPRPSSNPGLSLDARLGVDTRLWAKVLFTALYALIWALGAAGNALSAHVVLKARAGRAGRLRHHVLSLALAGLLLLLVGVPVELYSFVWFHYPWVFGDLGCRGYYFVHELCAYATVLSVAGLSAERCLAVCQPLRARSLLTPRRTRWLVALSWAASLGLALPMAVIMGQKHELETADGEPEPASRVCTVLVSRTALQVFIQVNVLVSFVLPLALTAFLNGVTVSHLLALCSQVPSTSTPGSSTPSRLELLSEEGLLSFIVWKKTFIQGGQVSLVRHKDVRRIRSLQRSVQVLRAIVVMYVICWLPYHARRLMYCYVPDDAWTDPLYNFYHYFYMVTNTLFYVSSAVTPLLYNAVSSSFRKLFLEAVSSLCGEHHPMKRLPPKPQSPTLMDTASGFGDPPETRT

[6] = target: Neurotensin receptor type 1 (Homo sapiens, UniProt P30989); experiment: Displacement of [3H]neurotensin from human NTS1 receptor expressed in CHO cells; type: cell-based
Neurotensin receptor type 1, sequence (P30989 whole entry): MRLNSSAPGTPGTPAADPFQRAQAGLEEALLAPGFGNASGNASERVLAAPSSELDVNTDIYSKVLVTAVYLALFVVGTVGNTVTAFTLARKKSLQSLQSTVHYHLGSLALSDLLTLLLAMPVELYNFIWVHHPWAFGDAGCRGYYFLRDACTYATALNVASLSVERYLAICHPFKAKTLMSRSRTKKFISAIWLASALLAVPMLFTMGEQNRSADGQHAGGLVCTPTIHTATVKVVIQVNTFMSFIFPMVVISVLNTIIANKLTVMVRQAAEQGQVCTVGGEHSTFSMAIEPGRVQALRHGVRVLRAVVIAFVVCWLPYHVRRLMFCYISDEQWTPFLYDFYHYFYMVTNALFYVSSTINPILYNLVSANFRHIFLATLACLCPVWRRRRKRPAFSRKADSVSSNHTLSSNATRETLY

Liver = experiment: Drug uptake in liver of athymic nude mouse transfected with human HT-29 cells at 4 to 8 MBq, iv after 10 to 60 mins by gamma-counting analysis; type: ADME, organism-based; settings: in vivo
How it was run: (§1)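 Biodistribution in nude mice carrying HT29 xenografts with 7–10 mm tumor diameter. Tissues were sampled at 10, 30 and 60 min post-injection. Uptake is expressed as % ID/g, and tumor-to-organ ratios were also calculated. Values are mean ± SD from two animals.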

Blood = experiment: Drug uptake in blood of athymic nude mouse transfected with human HT-29 cells at 4 to 8 MBq, iv after 10 to 60 mins by gamma-counting analysis; type: ADME, organism-based; settings: in vivo; how it was run: as §1
[7] = Metabolic stability in blood of athymic nude mouse transfected with human HT-29 cells at 4 to 8 MBq, iv after 10 mins by radio-HPLC analysis; type: ADME, organism-based; settings: read-out: Stability
How it was run: (§2)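 Blood samples were taken from HT29 xenografted nude mice at 10 and 30 min post-injection. Intact tracer was quantified by radio-HPLC. Radiochemical purity of the injected tracer was above 99% by radio-HPLC.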

Tumour [8] = experiment: Drug uptake in tumor of athymic nude mouse transfected with human HT-29 cells at 1 to 3 MBq, iv after 45 to 65 mins by PET imaging analysis in presence of SR142948A; type: ADME, organism-based, Neoplasm; settings: in vivo
How it was run: (§3)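 Small-animal PET of HT29 xenografted nude mice (tumor diameter 7–10 mm), with images taken 45–65 min post-injection. Tumor uptake was quantified by μPET as % ID/g. For blocking, 3 mg/kg of the […] NTS1 ligand SR142948A was co-injected with the tracer. Values are mean ± SEM from 4 animals.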

Tumour [9] = experiment: Drug uptake in tumor of athymic nude mouse transfected with human HT-29 cells at 1 to 3 MBq, iv after 45 to 65 mins by PET imaging analysis; type: ADME, organism-based, Neoplasm; settings: in vivo; how it was run: as §3
Nucleic Acid [10] = experiment: Ratio of drug uptake in tumor to kidney of athymic nude mouse transfected with human HT-29 cells at 4 to 8 MBq, iv after 60 mins by gamma-counting analysis; type: ADME, organism-based; settings: in vivo, 1 h
How it was run: (§4)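 [18F]-labelled tracer (radiochemical purity >99% by radio-HPLC) injected into nude mice bearing HT29 xenografts with 7–10 mm tumour diameter. Organ and tumour uptake were measured as % ID/g at 10, 30 and 60 min post-injection. Tumour-to-organ ratios were derived from these values and reported as mean ± SD of two animals.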

Nucleic Acid [11] = experiment: Ratio of drug uptake in tumor to blood of athymic nude mouse xenografted with human HT-29 cells at 4 to 8 MBq, iv after 10 to 60 mins by gamma-counting analysis; type: ADME, organism-based; settings: tumour; how it was run: as §4
Tumour [12] = experiment: Drug uptake in tumor of athymic nude mouse xenografted with human HT-29 cells at 4 to 8 MBq, iv after 60 mins by gamma-counting analysis; type: ADME, organism-based, Neoplasm; settings: in vivo, 1 h; how it was run: as §1
Tumour [13] = experiment: Drug uptake in tumor of athymic nude mouse xenografted with human HT-29 cells at 4 to 8 MBq, iv after 10 mins by gamma-counting analysis; type: ADME, organism-based, Neoplasm; settings: in vivo; how it was run: as §1
Kidney = experiment: Drug uptake in kidney of athymic nude mouse xenografted with human HT-29 cells at 4 to 8 MBq, iv after 10 to 60 mins by gamma-counting analysis; type: ADME, organism-based; settings: in vivo; how it was run: as §1
Brain = experiment: Drug uptake in Sprague-Dawley rat brain by autoradiography; type: ADME, tissue-based; settings: in vivo
[14] = Metabolic stability in blood of athymic nude mouse xenografted with human HT-29 cells at 4 to 8 MBq, iv after 30 mins by radio-HPLC analysis; type: ADME, organism-based; settings: read-out: Stability; how it was run: as §2
[15] = Octanol-water partition coefficient, log D of the compound at pH 7.4 by gamma-counting analysis; type: physicochemical
Serum = experiment: Metabolic stability in human serum after 5 to 180 mins by radio-HPLC analysis; type: ADME, cell-free

SMILES	Activity [1]	Activity [2]	Activity [3]	Activity [4]	Ki [5] [nM]	Ki [6] [nM]	Drug uptake (Liver)	Drug uptake (Blood)	remaining at 10 min [7] [%]	Drug uptake (Tumour [8])	Drug uptake (Tumour [9])	Ratio (Nucleic Acid [10])	Ratio (Nucleic Acid [11])	Drug uptake (Tumour [12]) [% ID/g]	Drug uptake (Tumour [13]) [% ID/g]	Drug uptake (Kidney)	Drug uptake (Brain)	remaining at 0.5 h [14] [%]	logD [15]	Stability (Serum)
COc1cccc(OC)c1-c1cc(C(=O)NC2(C(=O)O)C3CC4CC(C3)CC2C4)nn1-c1ccc(C(=O)N(C)CCCN(C)CCCCc2cn([C@@H]3O[C@H](CO)[C@@H](O)[C@H](O)[C@H]3F)nn2)cc1C(C)C (some centres not stated)	Active	Active	Active	Active	69	0.98	–	–	–	–	–	–	–	–	–	–	–	–	–	–
COc1cccc(OC)c1-c1cc(C(=O)NC2(C(=O)O)C3CC4CC(C3)CC2C4)nn1-c1ccc(C(=O)N(C)CCCN(C)C)cc1C(C)C (configuration not stated)	–	–	–	–	74	1	–	–	–	–	–	–	–	–	–	–	–	–	–	–
COc1cccc(OC)c1-c1cc(C(=O)NC2(C(=O)O)C3CC4CC(C3)CC2C4)nn1-c1ccc(C(=O)N(C)CCCN(C)CCCCc2cn([C@@H]3O[C@H](CO)[C@@H](O)[C@H](O)[C@H]3[18F])nn2)cc1C(C)C (some centres not stated)	–	–	–	–	–	–	Not Active	Not Active	> 98	Not Active	Active	8	0.3	0.74	0.84	Active	Not Active	> 98	-0.24	Stable
